Screening data deposited in PubChem BioAssay by several laboratories.
This is a sample that favours compounds with a hit; in the whole collection about 6.4% have one here.
Fibroblast inh: blocks proliferation of human lung fibroblasts. LL 47 human lung fibroblast viability, ATP luminescence; hits give low values. viability, % at 10 µM. 85,000 compounds, 1.1% hits. AID 719;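 active = viability at or below 50% in the single dose screen; inactive = viability above 50%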;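 note: compound exposure lasted 72 h before the ATP readout; 100% = median luminescence of untreated cell-only wells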
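Test system: LL 47 human lung fibroblasts / Quantity: 1,150 cells in each well / Medium: IMEM growth medium with 15% fetal bovine serum / Incubation: 72 h compound exposure at 37 °C after overnight plating / Detection: CellTiter-Glo luminescence measuring cellular ATP / Read-out: % viability versus median cells-only luminescence / Benchmarks: cell-only wells, no compound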
H69AR inhibit: growth inhibitors of human H69AR lung tumor cells; H69AR lung tumor viability, ATP luminescence, 72 h; hits give low values; viability, % at 10 µM; 85,000 compounds, 6% hits;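 active = viability at or below 40%; inactive = viability above 40%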;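 note: multidrug resistant small cell line overexpressing MRP-1 efflux transporter; 100% = mean luminescence of untreated control wells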
Jurkat tox 60K: reduces viability or proliferation of Jurkat cells | Jurkat E6.1 viability, ATP luminescence, 48 h | inhibition, % at 4 µM | 56,000 compounds, 1.2% hits | AID 463;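 active = inhibition above the mean inhibition of all tested compounds plus 3 SD, cut at about 28% in these data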
HUVEC inhibit: human endothelial cell proliferation inhibition. HUVEC proliferation, CellTiter-Glo luminescence, 72 h; hits give low values. viability, % at 10 µM (by protocol). 86,000 compounds, 1.1% hits. AID 648;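 active = viability at or below 30%; inactive = viability above 30%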;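 note: 100% = median luminescence of DMSO-only cell control wells on each plate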
An asterisk follows results filed as active; . = not tested or not shown.

SMILES | Fibroblast inh | H69AR inhibit | Jurkat tox 60K | HUVEC inhibit
CCOC(=O)c1nnc(-c2cccs2)nc1Oc1ccccc1C(=O)OC | 97 | 31* | . | 74
O=S(=O)(c1cc(-c2nnc(-c3ccc(Br)cc3)o2)ccc1Br)N1CCCCCC1 | 94 | 29* | . | 77
CCN(CC)S(=O)(=O)c1ccc(-c2nnc(SCC(=O)Nc3ccc4c(c3)OCO4)o2)cc1 | 96 | 32* | 4 | 64
Cc1ccc2nc(C3CCN(CC(=O)N4CCCCCC4)CC3)[nH]c2c1 | 97 | 89 | 18 | 88
CCCCN(Cc1cc2ccccc2[nH]c1=O)C(=O)c1ccccn1 | 103 | 96 | . | 102
COc1ccc(C(=O)N/C(N)=N/c2nc3ccccc3o2)cc1 | 97 | 19* | . | 86
CC(C)OC(=O)CSc1nc2ccccc2s1 | 99 | 90 | -1 | 94
CCOc1ccccc1NC(=O)Cn1nnc(C(=O)NCc2ccco2)c1N | 55 | 26* | 98* | 51
COC(=O)CC(=O)CSc1nc2c(cc1C#N)CCCCC2 | 101 | 81 | -2 | 82
CC(=O)Nc1ccc(S(=O)(=O)N(Cc2ccccc2)C(C)C)cc1 | 91 | 86 | . | 84
Cc1ccc2nc(NCCCO)nc(-c3ccccc3)c2c1 | 73 | 8.9* | . | 64
CC1CCC2(CC1)C(Nc1cccc(Cl)c1)=NC(=S)N2CC#N (configuration not stated) | 87 | 64 | . | 103
CCOC(=O)NC1(C(F)(F)F)C(=O)N(Cc2ccccc2)C2=C1C(=O)CC(C)(C)C2 (configuration not stated) | 100 | 104 | . | 95
CCCCN(C)S(=O)(=O)c1ccc(C(=O)Nc2nnc(CSC)o2)cc1 | . | . | 53* | .
O=c1nc(-c2ccccc2)n(-c2ccccc2)c2ncccc12 | . | . | -1 | .
Cc1noc(C)c1CSc1nc2ccccc2nc1NS(=O)(=O)c1ccc(Cl)cc1 | 99 | 57 | 76* | 66
COc1ccc(N(CC(=O)Nc2cc(Cl)ccc2OC)S(=O)(=O)c2c(C)noc2C)cc1 | 48* | 24* | 88* | 42
CCOc1ccc(NS(=O)(=O)c2cc(Cl)ccc2OC)cc1 | 96 | 71 | 0 | 81
CC1Cc2ccccc2N1C(=O)CSc1nnc2c(n1)[nH]c1ccc(F)cc12 (configuration not stated) | 100 | 38* | . | 53
COC(=O)C1=C(N)Oc2cc(N(C)C)ccc2C1c1ccccc1OC (configuration not stated) | 62 | . | 75* | 60
CC(C)Oc1cccc(-c2nnc(SCC(=O)Nc3ccc4c(c3)OCCO4)n2N)c1 | 102 | 87 | . | 89
CC(O)CNc1nc2ccccc2n1-c1ncnc2sc3c(c12)CCC3 (configuration not stated) | 81 | 38* | -3 | 53
Cc1ccc2[nH]c(=O)c(CN(CCc3ccccc3)C(c3nnnn3Cc3ccco3)C(C)C)cc2c1 (configuration not stated) | . | . | 5 | .
COc1ccc(NC(=O)CN2CCN(C3c4ccccc4-c4ccccc43)CC2)c(OC)c1 | 72 | 59 | 8 | 60
CCn1cc(C(=O)NCC2CCCO2)c(=O)c2cc(F)c(N3CCN(C)CC3)cc21 (configuration not stated) | 103 | 70 | . | 91
SMILES | Fibroblast inh | H69AR inhibit | Jurkat tox 60K | HUVEC inhibit
CCCCCNc1nc(N2CCCC2)c2c(c1C#N)CCN(C)C2 | 39* | 2.1* | . | 4.9*
CCOC(=O)CSc1nc2cc(OC)ccc2cc1C#N | 85 | 96 | 1 | 73
O=C(CCn1c(SCC(=O)NCc2ccco2)nc2ccccc2c1=O)NCCc1ccccc1 | 103 | 97 | . | 91
CC(C)(C)S(=O)(=O)c1nc2ccccc2s1 | 98 | 79 | . | 90
Cc1cc(C(=O)CSc2nc3ccccc3n2CCC#N)c(C)n1Cc1cccs1 | 80 | 17* | . | 71
CC(Nc1nc(N2CCN(S(C)(=O)=O)CC2)nc2ccccc12)c1ccccc1 (configuration not stated) | 79 | 82 | 6 | 14*
CCOC(=O)NC1(NC(C)C)Oc2ccccc2O1 | 93 | 36* | . | 69
CCC(C)OC(=O)c1[nH]c2c(c1C)C(=O)CC(c1ccc(N(C)C)cc1)C2 (configuration not stated) | 101 | 76 | 2 | 75
CSC1=C(C#N)C(c2ccc(Cl)cc2)C2=C(CC(C)(C)CC2=O)N1 (configuration not stated) | 88 | 46 | 36* | 83
CCOC(=O)c1sc(=NC(=O)c2ccc(OC)c(OC)c2)n(C)c1C | 97 | 20* | 4 | 77
COc1cc(/C=N/n2c(C)nnc2C)cc(OC)c1OC | 100 | 105 | . | 89
COc1ccc(C2=NN(C(=O)CSc3cn(C)c4ccccc34)C(c3ccc(OC)cc3)C2)cc1 (configuration not stated) | 88 | 67 | . | 96
O=C(c1ccco1)N1CCN(S(=O)(=O)Cc2ccc(Cl)cc2)CC1 | 96 | 86 | -3 | 97
CC(C)c1nc2oc3c(NCC4CCCO4)ncnc3c2c2c1COC(C)(C)C2 (configuration not stated) | 99 | 36* | -3 | 87
O=C1C2C(C(=O)N1Cc1cccnc1)C1C=CC2C12CC2 (configuration not stated) | 103 | 102 | 2 | 94
Cc1cc(-c2n[nH]c(=S)o2)c(C)n1-c1ccccc1 | 99 | 38* | . | 90
CCOc1ccc2nc(Nc3nc(CSc4nnnn4-c4ccccc4)cc(=O)[nH]3)nc(C)c2c1 | 96 | 4.5* | . | 53
O=C(NCC1(c2ccccc2)CCCC1)C(=O)N1CCOCC1 | 102 | 96 | . | 97
Cc1ccc(NC(=O)CN(C)S(=O)(=O)c2cccc3nsnc23)cc1Cl | 97 | 75 | -1 | 92
Cc1nc(-c2cccc(NS(=O)(=O)c3ccc4ccccc4c3)c2)cs1 | 92 | 83 | . | 85
N#Cc1c(NCc2ccccc2)ccnc1NCc1cccnc1 | 92 | 96 | 69* | 85
O=C(Cn1nc(C(F)(F)F)c2c1CCC2)N1CCN(c2ccccc2)CC1 | 93 | 90 | 1 | 104
CCCn1c(=O)c2ccccc2n2c(SCCOc3ccccc3)nnc12 | 96 | 100 | -10 | 91
COc1ccc(CC(=O)Nc2nc3ccc(F)cc3s2)cc1S(=O)(=O)N1CCOCC1 | 88 | 39* | . | 86
CC1CCCN(S(=O)(=O)c2ccc(S(=O)(=O)N3CCCN(Cc4ccccc4)C3)cc2)C1 (configuration not stated) | 85 | 31* | -4 | 41
SMILES | Fibroblast inh | H69AR inhibit | Jurkat tox 60K | HUVEC inhibit
CCOC(=O)N1CCc2c(sc3c2C(=O)NC(c2ccccc2)N3)C1 (configuration not stated) | 61 | 32* | -2 | 56
CCc1ccc2[nH]c(=O)c(CN(Cc3ccccc3)Cc3nnnn3Cc3ccco3)cc2c1 | 92 | 21* | 6 | 82
COc1ccccc1-c1c(C)nn2c(N3CCC4(CC3)OCCO4)cc(C)nc12 | 88 | 43 | 7 | 97
N#Cc1ccc(-c2ccco2)nc1SCc1ccccc1 | 81 | 25* | 7 | 89
CN1Cc2cc(C(=O)c3ccccc3O)cnc2NC1=O | 84 | 25* | . | 90
COc1cccc(-c2nc(N3CCCCC3C)c3ccccc3n2)c1O (configuration not stated) | 81 | 38* | . | 47
COc1cc(C(=O)N2CCN(C(=O)c3ccco3)CC2)cc(OC)c1OC | 86 | 87 | . | 83
Cc1ccc2[nH]c(=O)c(CN(CCN3CCOCC3)C(=O)Nc3ccc(F)cc3)cc2c1 | 96 | 39* | 6 | 90
